Data: ChEMBL document CHEMBL3046200, “5-(2,6-difluorobenzyl)oxymethyl-5-methyl-3-(3-methylthiophen-2-yl)- 1,2-isoxazoline as a useful rice herbicide” (J Agric Food Chem, 2005)
≈ marks a conversion by molar mass, not a printed value. Calls of active or inactive are those of the source. The rule behind the calls is not given here.

How the values were obtained:
[1] = Aquatic toxicity in Oryzias latipes (Japanese medaka); format: organism-based; details: in vivo, other: aquatic exposure
How it was run: (§1)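 Aquatic acute toxicity, given as LC50 in mg/L of test water.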

Cyperus difformis [2] = experiment: Herbicidal activity against Cyperus difformis assessed as visual damage 500 g/ha measured after 3 weeks; format: functional, organism-based
How it was run: (§2)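 Flooded greenhouse pot test with soil of 1.5% total carbon, pH 5.6. Eight annual weed species sown at 0.5–1.0 cm in one pot, under 3 cm water at 28–33 °C day and 20–26 °C night. Compound in acetone/water (50/50 v/v) added gently to the water surface at the stated rate 5 days after transplanting.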

[3] = tested on: Schoenoplectiella juncoides; experiment: Herbicidal activity against Schoenoplectiella juncoides assessed as visual damage 62.5 g/ha measured after 3 weeks; format: functional, organism-based; how it was run: as §2
Pontederia vaginalis [4] = experiment: Herbicidal activity against Monochoria vaginalis assessed as visual damage 250 g/ha measured after 3 weeks; format: functional, organism-based; how it was run: as §2
Echinochloa oryzicola [5] = experiment: Herbicidal activity against Echinochloa oryzicola assessed as visual damage 500 g/ha measured after 3 weeks; format: functional, organism-based; how it was run: as §2
Echinochloa crus-galli [6] = experiment: Herbicidal activity against 2 to 3 leaf stage Echinochloa crus-galli (barnyard grass) (barnyardgrass) at 62.5 g/ha; format: functional, organism-based
Murdannia keisak [7] = experiment: Herbicidal activity against Murdannia keisak assessed as visual damage 125 g/ha measured after 3 weeks; format: functional, organism-based; how it was run: as §2
Oryza sativa [8] = experiment: Toxicity in transplanted Oryza sativa (rice) assessed as visual damage 250 g/ha measured after 5 days after transplanting; format: organism-based; details: in vivo, 120 h
How it was run: (§3)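 Transplanted rice grown in flooded greenhouse pots (3 cm water; 28–33 °C day, 20–26 °C night; soil 1.5% total carbon, pH 5.6). Compound in acetone/water (50/50 v/v) applied to the water surface at the stated rate 5 days after transplanting. Injury scored visually on a 0–100 scale.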

Pontederia vaginalis [9] = experiment: Herbicidal activity against Monochoria vaginalis assessed as visual damage 500 g/ha measured after 3 weeks; format: functional, organism-based; how it was run: as §2
Echinochloa oryzicola [10] = experiment: Herbicidal activity against Echinochloa oryzicola assessed as visual damage 125 g/ha measured after 3 weeks; format: functional, organism-based; how it was run: as §2
Ludwigia prostrata [11] = experiment: Herbicidal activity against Ludwigia prostrata assessed as visual damage 1000 g/ha measured after 3 weeks; format: functional, organism-based; how it was run: as §2
Pontederia vaginalis [12] = experiment: Herbicidal activity against Monochoria vaginalis assessed as visual damage 1000 g/ha measured after 3 weeks; format: functional, organism-based; how it was run: as §2
Cyperus difformis [13] = experiment: Herbicidal activity against Cyperus difformis assessed as visual damage 1000 g/ha measured after 3 weeks; format: functional, organism-based; how it was run: as §2
Pontederia vaginalis [14] = experiment: Herbicidal activity against Monochoria vaginalis assessed as visual damage 125 g/ha measured after 3 weeks; format: functional, organism-based; how it was run: as §2
Oryza sativa [15] = experiment: Toxicity in transplanted Oryza sativa (rice) assessed as visual damage 125 g/ha measured after 5 days after transplanting; format: organism-based; details: in vivo, 120 h; how it was run: as §3
Echinochloa oryzicola [16] = experiment: Herbicidal activity against Echinochloa oryzicola assessed as visual damage 1000 g/ha measured after 3 weeks; format: functional, organism-based; how it was run: as §2
[17] = tested on: Schoenoplectiella juncoides; experiment: Herbicidal activity against Schoenoplectiella juncoides assessed as visual damage 125 g/ha measured after 3 weeks; format: functional, organism-based; how it was run: as §2
Rotala indica [18] = experiment: Herbicidal activity against Rotala indica assessed as visual damage 125 g/ha measured after 3 weeks; format: functional, organism-based; how it was run: as §2
Rotala indica [19] = experiment: Herbicidal activity against Rotala indica assessed as visual damage 500 g/ha measured after 3 weeks; format: functional, organism-based; how it was run: as §2
Cyperus difformis [20] = experiment: Herbicidal activity against Cyperus difformis assessed as visual damage 125 g/ha measured after 3 weeks; format: functional, organism-based; how it was run: as §2
Oryza sativa [21] = experiment: Toxicity in transplanted Oryza sativa (rice) assessed as visual damage 62.5 g/ha measured after 5 days after transplanting; format: organism-based; details: in vivo, 120 h; how it was run: as §3
[22] = Aquatic toxicity in Daphnia magna; format: organism-based; details: in vivo, other: aquatic exposure; how it was run: as §1
Oryza sativa [23] = experiment: Toxicity in transplanted Oryza sativa (rice) assessed as visual damage 500 g/ha measured after 5 days after transplanting; format: organism-based; details: in vivo, 120 h; how it was run: as §3
[24] = Genotoxicity in Cricetulus griseus lung fibroblast assessed as mutation; format: toxicity, cell-based; details: chinese hamster
How it was run: (§4)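 CHL (Chinese hamster lung fibroblast) cells kept in minimum essential medium with 5% fetal bovine serum. Harvested with 0.2% trypsin, seeded onto 50-mm dishes, and grown at 37 °C in humidified 5% CO₂/95% air.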

Murdannia keisak [25] = experiment: Herbicidal activity against Murdannia keisak assessed as visual damage 250 g/ha measured after 3 weeks; format: functional, organism-based; how it was run: as §2
Ludwigia prostrata [26] = experiment: Herbicidal activity against Ludwigia prostrata assessed as visual damage 125 g/ha measured after 3 weeks; format: functional, organism-based; how it was run: as §2
Rotala indica [27] = experiment: Herbicidal activity against Rotala indica assessed as visual damage 1000 g/ha measured after 3 weeks; format: functional, organism-based; how it was run: as §2
Ludwigia prostrata [28] = experiment: Herbicidal activity against Ludwigia prostrata assessed as visual damage 500 g/ha measured after 3 weeks; format: functional, organism-based; how it was run: as §2
Oryza sativa [29] = experiment: Toxicity in transplanted Oryza sativa (rice) assessed as visual damage 1000 g/ha measured after 5 days after transplanting; format: organism-based; details: in vivo, 120 h; how it was run: as §3
Murdannia keisak [30] = experiment: Herbicidal activity against Murdannia keisak assessed as visual damage 62.5 g/ha measured after 3 weeks; format: functional, organism-based; how it was run: as §2
Ludwigia prostrata [31] = experiment: Herbicidal activity against Ludwigia prostrata assessed as visual damage 250 g/ha measured after 3 weeks; format: functional, organism-based; how it was run: as §2
Echinochloa oryzicola [32] = experiment: Herbicidal activity against Echinochloa oryzicola assessed as visual damage 250 g/ha measured after 3 weeks; format: functional, organism-based; how it was run: as §2
Ludwigia prostrata [33] = experiment: Herbicidal activity against Ludwigia prostrata assessed as visual damage 62.5 g/ha measured after 3 weeks; format: functional, organism-based; how it was run: as §2
Rotala indica [34] = experiment: Herbicidal activity against Rotala indica assessed as visual damage 250 g/ha measured after 3 weeks; format: functional, organism-based; how it was run: as §2
Cyperus difformis [35] = experiment: Herbicidal activity against Cyperus difformis assessed as visual damage 62.5 g/ha measured after 3 weeks; format: functional, organism-based; how it was run: as §2
[36] = Genotoxicity inCricetulus griseus lung fibroblast assessed as chromosome aberration; format: toxicity, cell-based, Cricetulus griseus; details: chinese hamster; how it was run: as §4
[37] = tested on: Schoenoplectiella juncoides; experiment: Herbicidal activity against Schoenoplectiella juncoides assessed as visual damage 250 g/ha measured after 3 weeks; format: functional, organism-based; how it was run: as §2
Echinochloa crus-galli [38] = experiment: Herbicidal activity against 4 leaf stage Echinochloa crus-galli (barnyard grass) (barnyardgrass) at 250 g/ha; format: functional, organism-based
[39] = Acute toxicity in Mus musculus (mouse); format: organism-based; details: in vivo
How it was run: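 Acute toxicity in mice, given as LD50 in mg/kg.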

Cyperus difformis [40] = experiment: Herbicidal activity against Cyperus difformis assessed as visual damage 250 g/ha measured after 3 weeks; format: functional, organism-based; how it was run: as §2

With Cc1ccsc1C1=NOC(C)(COCc2c(F)cccc2F)C1 (stereo not given) the LC50 [1] was 1.9 µg/mL (≈ 5.63 µM), the Activity (Cyperus difformis [2]) was “Active” and the Activity [3] was “inactive”. The Activity (Pontederia vaginalis [4]) was “Active”, the Activity (Echinochloa oryzicola [5]) was “Active” and the Activity (Echinochloa crus-galli [6]) was “Active”. The Activity (Murdannia keisak [7]) was “inactive”, the Activity (Oryza sativa [8]) was “Non-toxic” and the Activity (Pontederia vaginalis [9]) was “Active”. The Activity (Echinochloa oryzicola [10]) was “Active”, the Activity (Ludwigia prostrata [11]) was “Active” and the Activity (Pontederia vaginalis [12]) was “Active”. For the same compound, the Activity (Cyperus difformis [13]) was “Active”, the Activity (Pontederia vaginalis [14]) was “Active” and the Activity (Oryza sativa [15]) was “Non-toxic”. For the same compound, the Activity (Echinochloa oryzicola [16]) was “Active”, the Activity [17] was “inactive” and the Activity (Rotala indica [18]) was “Active”. The Activity (Rotala indica [19]) was “Active”, the Activity (Cyperus difformis [20]) was “Active” and the Activity (Oryza sativa [21]) was “Non-toxic”. The LC50 [22] was 2.7 µg/mL (≈ 8 µM), the Activity (Oryza sativa [23]) was “Non-toxic” and the Activity [24] was “Non-toxic”. For the same compound, the Activity (Murdannia keisak [25]) was “inactive”, the Activity (Ludwigia prostrata [26]) was “Active” and the Activity (Rotala indica [27]) was “Active”. The Activity (Ludwigia prostrata [28]) was “Active”, the Activity (Oryza sativa [29]) was “Non-toxic” and the Activity (Murdannia keisak [30]) was “inactive”. The Activity (Ludwigia prostrata [31]) was “Active”, the Activity (Echinochloa oryzicola [32]) was “Active” and the Activity (Ludwigia prostrata [33]) was “Active”. For the same compound, the Activity (Rotala indica [34]) was “Active”, the Activity (Cyperus difformis [35]) was “Active” and the Activity [36] was “Non-toxic”. For the same compound, the Activity [37] was “inactive”, the Activity (Echinochloa crus-galli [38]) was “Active” and the LD50 [39] was 5000 mg/kg. For the same compound, the Activity (Cyperus difformis [40]) was “Active”.
